Like-named read-outs stand apart in the source and are kept apart here.
Columns and labels:
primary murine microglia = assay: Microglial uptake by confocal fluorescence microscopy; type: cell-based, murine (C57BL/6); settings: for uptake by primary microglia, unlabeled Aβ42: immunostained with AF488-conjugated secondary antibody
In short: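 Microglia in glass-bottom dishes in serum- and GM-CSF-free medium at 37 °C. Conditions: 10 µM AF488-Aβ42 over time; various concentrations for 10 min; 5 µM labeled (imaged directly) or unlabeled Aβ42 (Ab9 1:5000, NL493 secondary). Fixed in 3.7% formaldehyde, DAPI, 40X confocal at fixed settings. ImageJ gave background-corrected cell fluorescence, or integrated density per nucleus. Two or three experiments.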

[1] = Solubility during SEC isolation in aCSF; type: physicochemical; settings: SEC isolation on Superdex 75 in aCSF pH 7.8
In short: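 It stood 30 min–4 h at room temperature and was spun at 18,000g. Supernatant ran on a BSA-coated Superdex 75 column in aCSF at 0.5 mL min−1, A280 monitored, with fractions kept on ice.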

[2] = particularly at physiological pH; ref Jungbauer, et al., 2009; cited from earlier work

Substance: unlabeled Aβ42 protofibrils: Aβ1–42 soluble protofibrils formed in aCSF and isolated by SEC
- uptake by primary microglia, unlabeled Aβ42 (primary murine microglia; 5 µM): rapid and extensive

Substance: unlabeled Aβ42 monomers: Aβ1–42 monomers isolated by SEC in aCSF
- uptake by primary microglia, unlabeled Aβ42 (primary murine microglia; 5 µM): not taken up readily

Substance: AF488-Aβ42 monomers: Aβ42 monomers labeled at primary amines with Alexa Fluor 488 TFP ester, isolated by SEC
- solubility [1]: solubility issues were not encountered
- uptake by primary microglia, AF488-labeled Aβ42 (primary murine microglia; 5 µM, imaged directly): not taken up readily
- internalization by microglia (confocal) (primary murine microglia; 10 µM, 37 °C, time course, 40X confocal, ImageJ quantitation): Much lower levels

Substance: AF488-N-terminal-labeled Aβ42: N-terminally AF488-labeled Aβ42 of Jungbauer et al., 2009
- solubility [2]: limited solubility

— PMC5018462 (Brain research, 2016)
